Laboratory results taken from ChEMBL document CHEMBL4041488, “Structural Characterization and Assessment of the Cytotoxicity of 2,3-Dihydro-1H-indene Derivatives and Coumarin Glucosides from the Bark of Streblus indicus” (J Nat Prod, 2016).

Legend:
[1] = tested on: A549; experiment: Cytotoxicity against human A549 cells assessed as reduction in cell viability after 48 hrs by MTT assay; assay type: functional, cell-based; settings: A549, 48 h
Method in brief: (§1)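 1 × 10^4 cells per well, pre-incubated 12 h at 37 °C under 5% CO2, then exposed to serial dilutions of compound (paclitaxel as reference) for 48 h. MTT reagent (5 mg/mL) added for a further 4 h, formazan dissolved in DMSO, absorbance read at 570 nm. Three independent experiments, each in triplicate; IC50 from sigmoid curve fitting.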

[2] = tested on: MCF7; experiment: Cytotoxicity against human MCF7 cells assessed as reduction in cell viability after 48 hrs by MTT assay; assay type: functional, cell-based; settings: MCF7, 48 h; method in brief: as §1

| Structure (SMILES) | IC50 [1] [µM] | IC50 [2] [µM] |
| --- | --- | --- |
| COC(=O)C[C@@H]1c2c(-c3ccc(O)cc3OC)cc(O)c(O)c2C[C@H]1C(C)(C)O | 6 | 7.2 |
| COc1cc(O)ccc1C(=O)C[C@@H]1c2ccc(O)c(O)c2C[C@H]1C(C)(C)O | 2.2 | 3.3 |
| COC(=O)C[C@@H]1c2c(-c3ccc(O)cc3OC)cc(O)c(O)c2C[C@@H]1C(C)(C)O | 5.6 | 6.7 |
| COc1cc(C(=O)OC[C@H]2O[C@@H](Oc3ccc4ccc(=O)oc4c3)[C@H](O)[C@@H](O)[C@@H]2O)cc(OC)c1O | > 10 | > 10 |
| COc1cc2ccc(=O)oc2cc1O[C@@H]1O[C@H](COC(=O)CCc2cc(OC)c(O[C@@H]3O[C@H](CO)[C@@H](O)[C@H](O)[C@H]3O)c(OC)c2)[C@@H](O)[C@H](O)[C@H]1O | > 10 | > 10 |
| COc1cc2ccc(=O)oc2cc1O[C@@H]1O[C@H](COC(=O)c2cc(OC)c(O[C@@H]3O[C@H](CO)[C@@H](O)[C@H](O)[C@H]3O)c(OC)c2)[C@@H](O)[C@H](O)[C@H]1O | > 10 | > 10 |
| COc1cc(C(=O)OC[C@H]2O[C@@H](Oc3cc4oc(=O)ccc4cc3OC)[C@H](O)[C@@H](O)[C@@H]2O)ccc1O[C@@H]1O[C@H](CO)[C@@H](O)[C@H](O)[C@H]1O | > 10 | > 10 |
| COc1cc(O)ccc1C(=O)C[C@H]1c2ccc(O)c(O)c2C[C@@H]1C(C)(C)O | 2.5 | 3.9 |
